# Assay results gathered from unrelated publications.
SMILES,host,matrix,route,dose,setting,half-life [min]
COc1cc(C(=O)OCCCN2CCCN(CCCOC(=O)c3cc(OC)c(OC)c(OC)c3)CC2)cc(OC)c1OC,male CD-1 mouse,brain,subcutaneous,,,50.4
CC(=O)O[C@@]12CO[C@@H]1C[C@H](O)[C@@]1(C)C(=O)[C@H](O)C3=C(C)[C@@H](OC(=O)[C@H](O)[C@@H](NC(=O)OC(C)(C)C)c4ccccc4)C[C@@](O)([C@@H](OC(=O)c4ccccc4)[C@H]21)C3(C)C,male Kunming mouse,lung,oral,20 mg/kg,,36
CN1CCN(C(=O)[C@H](CCCN[C@@H]2C[C@H]2c2ccc(F)cc2)NC(=O)c2ccc(-n3ccnn3)cc2)CC1,CD-1 mouse,plasma,oral,10 mg/kg,,299
FC(F)(F)c1nc2c(-c3cc(Cl)cc(Cl)c3)ccnc2[nH]1,male C57BL/6 mouse,plasma,oral,10 mg/kg,,> 900
CCOc1ccc(N(C)S(=O)(=O)c2cc(Cl)sc2C(=O)Nc2cc(Cl)cc(C(=O)O)c2)cc1OC,male C57BL/6 mouse,plasma,intraperitoneal,10 mg/kg,,28.1
CC(C)C[C@H](NC(=O)[C@@H]1COCCCCCC(=O)N2C[C@H](F)C[C@H]2C(=O)N1)C(=O)[C@@]1(C)CO1,male BALB/c mouse,plasma,oral,150 mg/kg,,47.4
O=[N+]([O-])c1ccc(-c2ccc(O)cc2)c2cccnc12,male CD-1 mouse,plasma,intravenous,1 mg/kg,,7.56
CC(C)(C)OC(=O)NNc1nc2nonc2nc1Nc1ccccc1F,male C57BL/6 mouse,plasma,oral,10 mg/kg,,15 to 27
Nc1ncn([C@H]2C[C@H](O)[C@@H](CO)O2)c(=O)n1,female C57BL/6 mouse,plasma,intravenous,0.4 mg/kg,,46.2
CCN1CCN(Cc2ccc(NC(=O)c3ccc(C)c(NC(=O)c4cncc(-c5cccs5)c4)c3)cc2C(F)(F)F)CC1,mouse,plasma,intraperitoneal,15 mg/kg,single dose,145
O=C1CC[C@H](N2Cc3c(ccc4c3OCC43CCN(C[C@@H]4CCC5(CCN(c6ccc([C@@H]7c8ccc(O)cc8CC[C@@H]7c7ccccc7)cc6)CC5)OC4)CC3)C2=O)C(=O)N1,mouse,plasma,oral,3 mg/kg,,~780
CC(C(=O)Nc1c(F)cccc1F)N1CCN(c2ccccc2)CC1 (stereo not shown),female C57BL/6 mouse,plasma,intraperitoneal,10 mg/kg,,~33
CC1=NN(/C(=N/c2nnc(C)s2)Nc2ccc(C)c(C)c2)C(c2cc(F)c(F)c(F)c2)S1 (stereo not shown),male CD-1 mouse,plasma,oral,30 mg/kg,,131
